Bioassay records (PubChem BioAssay)
This is a sample that favours compounds with a hit; in the whole collection about 3.1% have one here.
SENP7 inh = inhibitors of human SENP7 protease; 330,000 tested, 1.5% active; Q9BQF6; recombinant SENP7, Z-RLRGG-aminoluciferin luminescence, 40 min; AID 434973; inhibition, % at 5 µM;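 active = inhibition above about 50% at the single test dose, limit read from the data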
Target sequence (Q9BQF6 706-1050 limits assumed): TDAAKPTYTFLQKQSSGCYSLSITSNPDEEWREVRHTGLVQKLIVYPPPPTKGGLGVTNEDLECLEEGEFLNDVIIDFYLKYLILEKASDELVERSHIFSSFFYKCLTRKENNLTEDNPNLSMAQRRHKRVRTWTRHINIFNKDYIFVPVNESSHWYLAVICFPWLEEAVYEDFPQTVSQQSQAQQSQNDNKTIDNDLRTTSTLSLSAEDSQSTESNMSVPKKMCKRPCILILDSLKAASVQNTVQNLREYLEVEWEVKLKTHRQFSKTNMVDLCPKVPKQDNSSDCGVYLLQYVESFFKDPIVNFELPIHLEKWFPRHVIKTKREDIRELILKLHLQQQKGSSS
SENP6 inh = SENP6 protease inhibition. Q9GZR1. AID 2599. Recombinant SENP6 catalytic domain, aminoluciferin luminescence. inhibition, % at 10 µM. 330,000 tested, 1.8% active;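 active = inhibition above about 50% at the single tested dose, limit read from the data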
Apaf-1 inh = human Apaf-1 inhibition; reconstituted apoptosome caspase-3 activity, DEVD-Rh110 fluorescence; inhibition, % at 20 µM; 330,000 tested, 0.71% active; O14727; active = inhibition of at least 40% at 20 µM
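System: reconstituted apoptosome with Apaf-1, cytochrome c, caspase-9, procaspase-3, dATP; Signal: Rh110 fluorescence intensity; Schedule: 30 min compound preincubation, 50 min activation, room temperature; Reagent: cytochrome c trigger plus (Z-DEVD)2-Rh110 caspase-3 substrate.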
UBC13 polyUb = blocks human UBC13 polyubiquitin chain formation; P61088; 330,000 tested, 0.47% active; TR-FRET; inhibition, % at 20 µM; AID 485273; in the data active = inhibition above about 45%, passing the limit was not always enough
Target sequence (P61088 whole entry, looked up): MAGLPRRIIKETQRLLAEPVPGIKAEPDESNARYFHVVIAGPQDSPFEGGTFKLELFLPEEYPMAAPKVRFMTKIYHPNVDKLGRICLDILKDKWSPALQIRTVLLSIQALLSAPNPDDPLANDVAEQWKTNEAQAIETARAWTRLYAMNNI
SENP8 block-1 = blocks the human protease SENP8; 330,000 tested, 1.2% active; inhibition, % at 10 µM; Q96LD8; purified SENP8, Z-RLRGG-aminoluciferin cleavage, luminescence; in the data active = inhibition above about 50%
SENP8 block-2 = inhibitors of human SENP8 protease; Q96LD8; recombinant SENP8, Nedd8 substrate fluorescence; inhibition, % at 20 µM; 360,000 tested, 0.64% active; in the data active = inhibition mostly above about 40%, no sharp cut-off; inactive = mostly below about 27%
SENP8 confirm = human SENP8 inhibition, confirmed | inhibition, % at 12.5 µM | shares compounds with SENP7 inh | Recombinant SENP8, Z-RLRGG-aminoluciferin luminescence, 60 min | 6,200 tested, 40% active;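 active = mean inhibition across replicates above about 50%, limit read from the data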
SENP6 conf = human SENP6 inhibition, confirmed; recombinant SENP6, Z-RLRGG-aminoluciferin luminescence; shares compounds with SENP7 inh; AID 488915; 6,200 tested, 58% active; inhibition, % at 12.5 µM
SENP7 confirm = human SENP7 inhibition, confirmed; shares compounds with SENP7 inh; recombinant SENP7, Z-RLRGG-aminoluciferin luminescence, 40 min; inhibition, % at 12.5 µM; 6,200 tested, 69% active; AID 488917
Casp3 select = inhibits human caspase-3 in SENP selectivity test | inhibition, % at 12.5 µM | purified caspase-3, Z-DEVD-aminoluciferin luminescence, 60 min | 6,200 tested, 60% active | shares compounds with SENP7 inh;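 active = mean inhibition above about 50%, limit read from the data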
Target sequence (P42574 28-227 limits assumed): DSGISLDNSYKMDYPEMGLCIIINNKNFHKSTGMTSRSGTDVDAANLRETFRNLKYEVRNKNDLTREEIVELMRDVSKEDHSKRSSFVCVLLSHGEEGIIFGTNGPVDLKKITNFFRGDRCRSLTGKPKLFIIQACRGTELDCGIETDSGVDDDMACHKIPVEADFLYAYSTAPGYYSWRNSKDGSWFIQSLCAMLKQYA
SENP luc ctr = luminescence interference (SENP counter-screen); shares compounds with SENP7 inh; Pre-incubated SENP8/Z-RLRGG-aminoluciferin, luciferase luminescence interference; inhibition, % at 12.5 µM; 6,200 tested, 39% active;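 active = mean inhibition above about 50% when retested at one dose, limit read from the data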
Each line names hits and unclear results; the compound was inactive in the other large screens (follow-up assays come after a bar, where shown).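 Rule for the calls, unless noted: active = mean inhibition above about 50% in the one-dose retest (limit read from the data); inactive = the rest.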

CCc1ccc(-n2nc3cc(C)c(N)cc3n2)cc1	SENP6 inh 69 | SENP8 confirm 73 | SENP6 conf 76 | SENP7 confirm 97 | Casp3 select 69 | SENP luc ctr inactive
O/N=C/c1ccc(OCc2ccccc2)c(Cl)c1	SENP7 inh 59, SENP6 inh 86, SENP8 block-1 64 | SENP8 confirm inactive | SENP6 conf 72 | SENP7 confirm 90 | Casp3 select inactive | SENP luc ctr 76
O=C(NCC1CCCCC1)c1csc([C@@H]2O[C@H](CO)[C@H](O)[C@H](O)[C@H]2O)n1	none (no result: SENP7 inh, SENP6 inh, Apaf-1 inh, UBC13 polyUb, SENP8 block-1)
O=C1Nc2ccccc2N=C(c2ccc3c(c2)OCO3)C1N(C(=O)c1ccc2ccccc2c1)C1CC1 (stereo not drawn)	none (no result: SENP7 inh, SENP6 inh, Apaf-1 inh, UBC13 polyUb, SENP8 block-1)
CCOc1ccc(N=Nc2c(N)[nH][nH]c2=O)cc1	SENP7 inh 72, SENP6 inh 76, SENP8 block-1 65 | SENP8 confirm 57 | SENP6 conf 61 | SENP7 confirm 90 | Casp3 select 88 | SENP luc ctr inactive
CC1(C(=O)NCc2ccccc2Br)CCN1Cc1csc2ccccc12 (stereo not drawn)	none (no result: SENP7 inh, SENP6 inh, Apaf-1 inh, UBC13 polyUb, SENP8 block-1)
CC(=O)Nc1cccc(NC(=O)C(=O)c2cn(CC(=O)N3CCCC3)c3ccccc23)c1	none (no result: SENP7 inh, SENP6 inh, Apaf-1 inh, UBC13 polyUb, SENP8 block-1)
CC(C)NC(=O)C1(C)CCN1C(=O)c1ccc2c(c1)OCO2 (stereo not drawn)	none (no result: SENP7 inh, SENP6 inh, Apaf-1 inh, UBC13 polyUb, SENP8 block-1)
O=C1/C(=C/c2ccncc2)CCc2ccccc21	none
O=[N+]([O-])c1cc(-c2cnc3ccccc3n2)ccc1Cl	SENP7 inh 50.7 | SENP8 confirm inactive | SENP6 conf inactive | SENP7 confirm inactive | Casp3 select inactive | SENP luc ctr inactive
CCc1nc2c(OCc3ccc(Cl)cc3Cl)cccn2c1N(C)C(=O)CC(C)C	none (no result: SENP7 inh, SENP6 inh, Apaf-1 inh, UBC13 polyUb, SENP8 block-1)
O=C(Nc1ccc2c(c1)OCCO2)c1ccc(Cl)cc1Cl	SENP7 inh 67, SENP6 inh 71 | SENP8 confirm 70 | SENP6 conf 66 | SENP7 confirm 87 | Casp3 select 70 | SENP luc ctr 65
NCCCC[C@@H]1NC(=O)[C@H](CCC(=O)O)NC(=O)c2cc([N+](=O)[O-])cc(I)c2SC[C@@H](C(=O)NCC(N)=O)NC1=O	none
CCOC(=O)N1CCN(C2=Nc3cccc4cccc2c34)CC1	SENP6 inh 75.4 | SENP8 confirm inactive | SENP6 conf inactive | SENP7 confirm inactive | Casp3 select inactive | SENP luc ctr inactive
COc1ccccc1N1CCN(C(=O)C(=O)c2cccc([N+](=O)[O-])c2)CC1	none (no result: SENP7 inh, SENP6 inh, Apaf-1 inh, UBC13 polyUb, SENP8 block-1)
O=Cc1cc(N=Nc2ccc(S(=O)(=O)O)cc2)ccc1O	none
Fc1ccc(-n2nnc(-c3cccnc3Cl)n2)cc1	SENP7 inh 81, SENP6 inh 74, SENP8 block-1 72 | SENP8 confirm 73 | SENP6 conf 75 | SENP7 confirm 92 | Casp3 select 84 | SENP luc ctr 74
CC(=O)c1ccc(-c2c(CCO)sc3ccccc23)cc1	none (no result: SENP7 inh, SENP6 inh, Apaf-1 inh, UBC13 polyUb, SENP8 block-1)
Cc1ccc(C=C2C(=O)c3ccccc3C2=O)o1	SENP7 inh 95, SENP6 inh 97, SENP8 block-1 79 | SENP8 confirm 96 | SENP6 conf 97 | SENP7 confirm 101 | Casp3 select 96 | SENP luc ctr 75
NC(=O)c1ccc(N=Nc2c(-c3ccccc3)[nH]n(-c3ccccc3)c2=O)cc1	none (no result: SENP8 block-2)
COc1cc2sc(-c3ccccc3OC)c(-c3ccc(OCCN4CCOCC4)cc3)c2cc1OC	none (no result: SENP6 inh, UBC13 polyUb, SENP8 block-1)
COC(=O)C1C(=O)N(S(=O)(=O)c2ccc([N+](=O)[O-])cc2)c2ccccc21 (stereo not drawn)	none (no result: SENP7 inh, SENP6 inh, Apaf-1 inh, UBC13 polyUb, SENP8 block-1)
Cc1ccc(-c2csc(C(C#N)=C3CCCC3)n2)cc1	none
O=C(Nc1sc2c(c1C(=O)O)CCCCC2)c1ccccc1F	SENP7 inh 86.0, SENP6 inh 95.7, SENP8 block-1 94.2 | SENP8 confirm 96.7 | SENP6 conf 97.8 | SENP7 confirm 101.6 | Casp3 select 94.9 | SENP luc ctr 79.5
CC(C)n1cnc2c(Nc3ccc(C(=O)O)cc3)nc(Cl)nc21	none
CC1CCN(C(=O)c2cc3c(ccc4ccccc43)o2)CC1	SENP7 inh 90.4, SENP6 inh 92.8, SENP8 block-1 89.0 | SENP8 confirm 89.0 | SENP6 conf 89.6 | SENP7 confirm 98.5 | Casp3 select 78.3 | SENP luc ctr 76.2
O=C(COC(=O)c1ccc(S(=O)(=O)N2CCOCC2)cc1)NCc1ccco1	none (no result: SENP7 inh, SENP6 inh, Apaf-1 inh, UBC13 polyUb, SENP8 block-1)
COc1ccc(C(=O)NCCCC2CCCC2)cc1OC1CCN(C(C)C)CC1	none (no result: SENP7 inh, SENP6 inh, Apaf-1 inh, UBC13 polyUb, SENP8 block-1)
N#Cc1ccccc1CSc1ccc(-c2nc3ccccc3[nH]2)cn1	SENP6 inh 64.3 | SENP8 confirm 66.8 | SENP6 conf 63.0 | SENP7 confirm 79.9 | Casp3 select inactive | SENP luc ctr 53.2
Cc1ccc(C(NC(=O)C2CCN(CCOc3ccccc3)CC2)c2ccccn2)cc1 (stereo not drawn)	none (no result: SENP7 inh, SENP6 inh, Apaf-1 inh, UBC13 polyUb, SENP8 block-1)
O=C(Nc1cccs1)Nc1ccccc1Br	SENP6 inh 50 | SENP8 confirm inactive | SENP6 conf inactive | SENP7 confirm 75 | Casp3 select inactive | SENP luc ctr inactive
O=c1oc(-c2ccccc2)nc2sc3c(c12)CCCC3	SENP7 inh 96, SENP6 inh 94, SENP8 block-1 92 | SENP8 confirm 62 | SENP6 conf inactive | SENP7 confirm inactive | Casp3 select 81 | SENP luc ctr inactive
c1ccc2nc(-c3nc4ccccc4o3)ccc2c1	SENP7 inh 100, SENP6 inh 98, SENP8 block-1 97 | SENP8 confirm 98 | SENP6 conf 100 | SENP7 confirm 102 | Casp3 select 99 | SENP luc ctr 95
Cc1cc(=O)[nH]c(SCCOc2ccc3c(c2)CCC3)n1	none
COc1ccc2c(CC(=O)OCC(=O)Nc3cccc(C)c3)coc2c1	none
CN(CC(=O)Nc1ccccc1Cl)C(=O)COC(=O)c1ccc([N+](=O)[O-])s1	SENP6 inh 70, SENP8 block-1 69 | SENP8 confirm 78 | SENP6 conf 85 | SENP7 confirm inactive | Casp3 select inactive | SENP luc ctr inactive
COc1ccc(-c2nc3ccc(C)cn3c2Cc2ccsc2)cc1OC	none (no result: SENP7 inh, SENP6 inh, Apaf-1 inh, UBC13 polyUb, SENP8 block-1)
